Columns and labels:
Details in all cases: stereoisomer not certain
UniProt Q8VGC6 = molecular target: T1, UniProt Q8VGC6
T1 sequence (whole entry): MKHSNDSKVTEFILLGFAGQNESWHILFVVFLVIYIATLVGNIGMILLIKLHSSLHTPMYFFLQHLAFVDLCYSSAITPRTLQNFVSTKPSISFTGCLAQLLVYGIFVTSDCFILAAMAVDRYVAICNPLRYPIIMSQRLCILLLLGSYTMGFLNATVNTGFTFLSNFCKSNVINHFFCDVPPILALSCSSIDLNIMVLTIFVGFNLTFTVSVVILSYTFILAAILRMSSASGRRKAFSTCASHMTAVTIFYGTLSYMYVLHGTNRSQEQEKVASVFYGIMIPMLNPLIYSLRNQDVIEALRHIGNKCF
Method in brief: (§1)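 Each entry records the cell line, G-protein, co-transfected protein and tags used. Methods varied with the source, often transient luciferase assays in mammalian cell lines. A receptor–molecule pair is called responsive (active) if the original authors judged its signal statistically different from baseline and non-responsive (inactive) otherwise.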

UniProt Q8VGD7 = molecular target: T2, UniProt Q8VGD7
T2 sequence (whole entry): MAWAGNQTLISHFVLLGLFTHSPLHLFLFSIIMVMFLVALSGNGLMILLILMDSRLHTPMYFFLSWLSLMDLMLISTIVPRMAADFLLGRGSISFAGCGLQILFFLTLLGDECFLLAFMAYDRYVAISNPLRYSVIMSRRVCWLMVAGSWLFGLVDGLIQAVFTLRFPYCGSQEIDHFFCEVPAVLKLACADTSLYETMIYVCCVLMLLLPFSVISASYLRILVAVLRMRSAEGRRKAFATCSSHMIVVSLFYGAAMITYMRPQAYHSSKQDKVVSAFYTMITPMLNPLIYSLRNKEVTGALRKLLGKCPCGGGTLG
Method in brief: as §1

UniProt Q8VGH1 = molecular target: T3, UniProt Q8VGH1
T3 sequence (whole entry): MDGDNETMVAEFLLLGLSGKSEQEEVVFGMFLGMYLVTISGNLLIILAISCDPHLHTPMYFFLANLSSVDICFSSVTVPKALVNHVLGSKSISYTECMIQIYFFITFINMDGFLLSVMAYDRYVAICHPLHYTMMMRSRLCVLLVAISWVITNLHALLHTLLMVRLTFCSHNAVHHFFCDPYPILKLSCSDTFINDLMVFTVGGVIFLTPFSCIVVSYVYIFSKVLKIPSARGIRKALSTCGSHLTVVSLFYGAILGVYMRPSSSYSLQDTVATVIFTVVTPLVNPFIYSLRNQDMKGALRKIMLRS
Method in brief: as §1

UniProt Q8VGJ1 = molecular target: T4, UniProt Q8VGJ1
T4 sequence (whole entry): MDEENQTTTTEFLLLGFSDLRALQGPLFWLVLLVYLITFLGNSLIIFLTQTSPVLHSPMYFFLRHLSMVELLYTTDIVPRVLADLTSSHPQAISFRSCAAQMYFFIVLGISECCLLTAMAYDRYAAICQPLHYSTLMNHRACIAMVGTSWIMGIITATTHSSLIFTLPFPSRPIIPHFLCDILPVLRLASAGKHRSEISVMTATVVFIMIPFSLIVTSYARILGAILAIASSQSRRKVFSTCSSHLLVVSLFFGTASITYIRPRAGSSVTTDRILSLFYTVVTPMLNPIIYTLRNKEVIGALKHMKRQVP
Method in brief: as §1

UniProt Q8VGJ3 = molecular target: T5, UniProt Q8VGJ3
T5 sequence (whole entry): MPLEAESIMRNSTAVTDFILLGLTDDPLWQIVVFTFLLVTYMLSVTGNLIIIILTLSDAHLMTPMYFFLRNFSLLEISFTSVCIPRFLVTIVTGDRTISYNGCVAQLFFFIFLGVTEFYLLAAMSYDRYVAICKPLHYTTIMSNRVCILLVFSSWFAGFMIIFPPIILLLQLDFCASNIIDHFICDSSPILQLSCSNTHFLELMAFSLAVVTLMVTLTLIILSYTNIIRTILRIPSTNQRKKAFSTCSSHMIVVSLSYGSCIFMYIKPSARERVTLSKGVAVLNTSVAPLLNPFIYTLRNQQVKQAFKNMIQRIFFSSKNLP
Method in brief: as §1

UniProt Q8VGJ5 = molecular target: T6, UniProt Q8VGJ5
T6 sequence (whole entry): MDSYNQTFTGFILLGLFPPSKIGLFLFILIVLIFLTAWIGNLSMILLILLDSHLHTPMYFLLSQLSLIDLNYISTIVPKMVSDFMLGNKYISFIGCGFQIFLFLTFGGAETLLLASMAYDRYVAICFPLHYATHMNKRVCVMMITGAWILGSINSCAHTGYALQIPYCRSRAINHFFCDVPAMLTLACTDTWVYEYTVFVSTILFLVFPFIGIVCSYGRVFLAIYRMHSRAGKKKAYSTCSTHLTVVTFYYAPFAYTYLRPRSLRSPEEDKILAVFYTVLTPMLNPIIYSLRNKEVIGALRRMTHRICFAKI
Method in brief: as §1

UniProt Q8VGL0 = molecular target: T7, UniProt Q8VGL0
T7 sequence (whole entry): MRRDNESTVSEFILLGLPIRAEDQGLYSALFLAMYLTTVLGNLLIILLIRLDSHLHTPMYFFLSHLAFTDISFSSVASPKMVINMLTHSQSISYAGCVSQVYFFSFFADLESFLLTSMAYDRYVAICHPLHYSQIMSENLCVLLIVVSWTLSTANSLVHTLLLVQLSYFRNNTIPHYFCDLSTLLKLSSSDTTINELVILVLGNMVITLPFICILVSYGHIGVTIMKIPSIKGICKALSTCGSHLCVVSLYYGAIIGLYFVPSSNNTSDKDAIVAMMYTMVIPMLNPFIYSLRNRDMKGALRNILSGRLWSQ
Method in brief: as §1

UniProt Q8VGL7 = molecular target: T8, UniProt Q8VGL7
T8 sequence (whole entry): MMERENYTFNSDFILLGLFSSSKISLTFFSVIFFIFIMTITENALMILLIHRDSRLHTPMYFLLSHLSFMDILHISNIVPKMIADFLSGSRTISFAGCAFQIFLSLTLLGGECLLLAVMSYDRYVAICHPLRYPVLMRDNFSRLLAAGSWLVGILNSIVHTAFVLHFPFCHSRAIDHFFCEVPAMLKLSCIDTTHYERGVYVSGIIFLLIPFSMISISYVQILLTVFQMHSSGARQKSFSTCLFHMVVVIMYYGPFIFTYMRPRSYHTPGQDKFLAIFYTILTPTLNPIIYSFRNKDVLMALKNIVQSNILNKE
Method in brief: as §1

UniProt Q8VGM2 = molecular target: T9, UniProt Q8VGM2
T9 sequence (whole entry): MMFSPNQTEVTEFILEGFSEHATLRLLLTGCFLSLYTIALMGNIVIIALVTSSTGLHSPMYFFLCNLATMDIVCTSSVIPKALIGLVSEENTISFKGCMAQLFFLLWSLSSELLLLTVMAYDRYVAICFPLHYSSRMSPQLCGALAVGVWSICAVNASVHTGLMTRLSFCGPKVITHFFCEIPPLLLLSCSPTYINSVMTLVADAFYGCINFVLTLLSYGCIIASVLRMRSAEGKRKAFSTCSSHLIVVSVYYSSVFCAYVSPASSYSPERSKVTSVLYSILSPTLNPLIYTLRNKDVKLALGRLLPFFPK
Method in brief: as §1

UniProt Q8VGP6 = molecular target: T10, UniProt Q8VGP6
T10 sequence (whole entry): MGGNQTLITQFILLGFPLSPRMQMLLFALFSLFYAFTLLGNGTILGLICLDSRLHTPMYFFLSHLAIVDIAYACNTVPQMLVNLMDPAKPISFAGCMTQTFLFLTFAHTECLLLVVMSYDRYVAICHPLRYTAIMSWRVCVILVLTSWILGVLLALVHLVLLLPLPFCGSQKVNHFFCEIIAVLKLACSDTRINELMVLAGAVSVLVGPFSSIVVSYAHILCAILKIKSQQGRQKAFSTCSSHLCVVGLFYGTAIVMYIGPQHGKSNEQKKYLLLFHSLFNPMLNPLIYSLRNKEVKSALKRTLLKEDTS
Method in brief: as §1

UniProt Q8VGQ3 = molecular target: T11, UniProt Q8VGQ3
T11 sequence (whole entry): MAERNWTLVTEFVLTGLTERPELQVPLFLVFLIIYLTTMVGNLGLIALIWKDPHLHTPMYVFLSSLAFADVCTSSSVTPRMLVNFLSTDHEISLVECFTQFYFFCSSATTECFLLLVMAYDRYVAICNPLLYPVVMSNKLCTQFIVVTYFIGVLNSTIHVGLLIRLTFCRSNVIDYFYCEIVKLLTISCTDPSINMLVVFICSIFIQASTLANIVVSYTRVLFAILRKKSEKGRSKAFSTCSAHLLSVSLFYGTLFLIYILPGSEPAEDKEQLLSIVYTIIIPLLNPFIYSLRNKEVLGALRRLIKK
Method in brief: as §1

UniProt Q8VGT4 = molecular target: T12, UniProt Q8VGT4
T12 sequence (whole entry): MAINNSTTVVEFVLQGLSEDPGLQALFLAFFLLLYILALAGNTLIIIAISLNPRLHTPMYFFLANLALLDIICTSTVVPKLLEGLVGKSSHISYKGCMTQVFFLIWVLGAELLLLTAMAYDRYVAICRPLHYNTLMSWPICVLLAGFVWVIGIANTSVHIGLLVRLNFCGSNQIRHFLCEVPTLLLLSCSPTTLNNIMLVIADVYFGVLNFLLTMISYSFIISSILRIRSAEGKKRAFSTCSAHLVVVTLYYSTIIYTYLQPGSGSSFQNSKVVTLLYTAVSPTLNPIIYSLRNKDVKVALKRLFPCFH
Method in brief: as §1

UniProt Q8VGU3 = molecular target: T13, UniProt Q8VGU3
T13 sequence (whole entry): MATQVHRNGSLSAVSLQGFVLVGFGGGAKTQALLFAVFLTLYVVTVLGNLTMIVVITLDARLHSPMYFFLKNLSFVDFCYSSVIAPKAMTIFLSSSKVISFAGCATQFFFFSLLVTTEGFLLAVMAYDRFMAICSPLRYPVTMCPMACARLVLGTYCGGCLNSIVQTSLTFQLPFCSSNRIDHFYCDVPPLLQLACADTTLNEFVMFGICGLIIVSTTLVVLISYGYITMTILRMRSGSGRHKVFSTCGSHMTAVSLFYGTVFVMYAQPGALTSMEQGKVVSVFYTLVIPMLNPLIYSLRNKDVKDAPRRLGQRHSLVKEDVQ
Method in brief: as §1

UniProt Q8VGV1 = molecular target: T14, UniProt Q8VGV1
T14 sequence (whole entry): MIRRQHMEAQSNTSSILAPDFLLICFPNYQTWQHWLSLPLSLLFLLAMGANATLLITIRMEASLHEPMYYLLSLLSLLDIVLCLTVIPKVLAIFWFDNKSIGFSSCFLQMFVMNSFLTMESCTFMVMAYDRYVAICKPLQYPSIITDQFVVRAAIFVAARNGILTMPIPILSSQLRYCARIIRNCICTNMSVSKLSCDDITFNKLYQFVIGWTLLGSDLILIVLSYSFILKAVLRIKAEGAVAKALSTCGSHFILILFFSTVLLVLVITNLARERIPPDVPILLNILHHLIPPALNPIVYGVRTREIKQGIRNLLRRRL
Method in brief: as §1

UniProt Q8VGV7 = molecular target: T15, UniProt Q8VGV7
T15 sequence (whole entry): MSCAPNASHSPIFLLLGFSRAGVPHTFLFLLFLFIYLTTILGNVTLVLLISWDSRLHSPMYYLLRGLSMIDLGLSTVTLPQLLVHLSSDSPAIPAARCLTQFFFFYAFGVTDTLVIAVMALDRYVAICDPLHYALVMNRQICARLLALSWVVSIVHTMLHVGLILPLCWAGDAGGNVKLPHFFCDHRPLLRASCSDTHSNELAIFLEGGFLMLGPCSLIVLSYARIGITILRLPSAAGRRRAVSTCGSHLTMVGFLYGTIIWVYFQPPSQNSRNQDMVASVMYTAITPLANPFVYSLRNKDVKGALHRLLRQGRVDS
Method in brief: as §1

UniProt Q8VGW5 = molecular target: T16, UniProt Q8VGW5
T16 sequence (whole entry): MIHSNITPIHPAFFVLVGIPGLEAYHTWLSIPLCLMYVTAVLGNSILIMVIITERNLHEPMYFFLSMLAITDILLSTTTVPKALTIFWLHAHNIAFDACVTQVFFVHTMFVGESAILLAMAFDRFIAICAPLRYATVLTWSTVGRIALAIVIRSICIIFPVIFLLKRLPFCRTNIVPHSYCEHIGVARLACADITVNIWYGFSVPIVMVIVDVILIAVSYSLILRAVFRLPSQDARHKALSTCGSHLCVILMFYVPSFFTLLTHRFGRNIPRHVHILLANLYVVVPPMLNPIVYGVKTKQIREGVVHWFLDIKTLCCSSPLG
Method in brief: as §1

UniProt Q8VGX3 = molecular target: T17, UniProt Q8VGX3
T17 sequence (whole entry): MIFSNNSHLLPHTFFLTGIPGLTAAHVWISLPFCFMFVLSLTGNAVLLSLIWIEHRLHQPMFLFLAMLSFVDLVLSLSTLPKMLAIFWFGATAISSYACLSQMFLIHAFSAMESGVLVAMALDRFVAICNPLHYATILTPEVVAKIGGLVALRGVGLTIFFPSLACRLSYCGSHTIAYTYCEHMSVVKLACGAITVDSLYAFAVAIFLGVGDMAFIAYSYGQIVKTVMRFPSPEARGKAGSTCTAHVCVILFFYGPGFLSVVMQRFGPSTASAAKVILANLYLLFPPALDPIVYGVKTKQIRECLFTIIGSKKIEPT
Method in brief: as §1

UniProt Q8VGX5 = molecular target: T18, UniProt Q8VGX5
T18 sequence (whole entry): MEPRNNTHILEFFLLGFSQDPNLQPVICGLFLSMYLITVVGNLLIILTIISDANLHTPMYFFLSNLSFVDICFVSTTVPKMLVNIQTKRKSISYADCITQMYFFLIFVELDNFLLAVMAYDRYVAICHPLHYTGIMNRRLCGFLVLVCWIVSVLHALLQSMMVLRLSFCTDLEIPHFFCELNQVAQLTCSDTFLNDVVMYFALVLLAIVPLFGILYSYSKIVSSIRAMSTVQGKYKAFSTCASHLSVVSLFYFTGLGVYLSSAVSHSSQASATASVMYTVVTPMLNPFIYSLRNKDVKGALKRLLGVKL
Method in brief: as §1

Measured: odorant receptor agonist call

CCCCCC(C)(C)O
inactive: UniProt Q8VGC6

CCCCCCCCC(=O)O
active: UniProt Q8VGC6 | UniProt Q8VGV1
inactive: all other assays above

From the M2OR odorant receptor database
